Publication PMC6220894 (Food and chemical toxicology : an international journal …, 2018)
Where two headings read alike, the source gives them in different places.

What was measured:
[1] = test system: Salmonella typhimurium TA 1535; assay type: cell-based; settings: pre-incubation
[2] = test system: Salmonella typhimurium TA 1535; assay type: cell-based; settings: plate incorporation
[3] = test system: Salmonella typhimurium TA 102; assay: Ames bacterial reverse mutation assay, pre-incubation method; assay type: cell-based
[4] = In vitro metabolism in cryopreserved hepatocytes; assay type: in vitro ADME; settings: rat hepatocytes; 25 µM; 4 hours
[5] = test system: Salmonella typhimurium TA 102; assay: Ames bacterial reverse mutation assay, plate incorporation method; assay type: cell-based
CYP3A4 = assay: CYP mRNA induction in human hepatocytes; assay type: in vitro ADME; settings: 0.3, 3, 30 µM; 72 hours; 3 donors
[6] = Stability in rabbit plasma; assay type: in vitro ADME
CYP2B6 = assay: CYP mRNA induction in human hepatocytes; assay type: in vitro ADME; settings: 0.3, 3, 30 µM; 72 hours; 3 donors
[7] = In vitro metabolism in cryopreserved hepatocytes; assay type: in vitro ADME; settings: human hepatocytes; 25 µM; 4 hours
[8] = test system: Salmonella typhimurium TA 1537; assay: Ames bacterial reverse mutation assay, pre-incubation method; assay type: cell-based
[9] = mice; long-term (10 month) administration; ref Davies et al., 2011; cited from earlier work
CYP1A2 = assay: CYP mRNA induction in human hepatocytes; assay type: in vitro ADME; settings: 0.3, 3, 30 µM; 72 hours; 3 donors
[10] = Stability in human whole blood; assay type: in vitro ADME; settings: 37°C, no increase in salicylic acid
hypertension = settings: mice; ref Wu et al., 2016; cited from earlier work
[11] = test system: cryopreserved human hepatocytes; assay: Cytotoxicity; assay type: cell-based; settings: 72 hours
How it was run: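 Cryopreserved hepatocytes from three donors (1 male, 2 female, Caucasian, 43–59 y) were thawed, plated at 0.15 million cells/well on collagen-coated plates at 37°C in 5% CO2, medium-changed after 2–4 h attachment, and recovered overnight. Cells were exposed to 0.3, 3 or 30 µM test compound or 0.1% DMSO vehicle for 72 h, with medium renewed daily. MTS conversion to formazan was then read, in triplicate.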

[12] = Stability in rabbit whole blood; assay type: in vitro ADME
C. elegans = settings: ref Nguyen et al., 2016; cited from earlier work
plasma protein = assay: Plasma protein binding by equilibrium dialysis; assay type: in vitro ADME; settings: rat plasma, mean ± SE
[13] = Plasma protein binding by equilibrium dialysis; assay type: in vitro ADME; settings: male, Sprague-Dawley, rat, plasma, pH 7.4
CYP1A2 or CYP3A4 = assay: CYP mRNA induction in human hepatocytes, isoform not given; assay type: in vitro ADME; settings: 0.3 µM; one donor; isoform not stated
hERG = hERG (Homo sapiens, UniProt Q12809); assay type: cell-based
hERG, sequence (Q12809 whole entry): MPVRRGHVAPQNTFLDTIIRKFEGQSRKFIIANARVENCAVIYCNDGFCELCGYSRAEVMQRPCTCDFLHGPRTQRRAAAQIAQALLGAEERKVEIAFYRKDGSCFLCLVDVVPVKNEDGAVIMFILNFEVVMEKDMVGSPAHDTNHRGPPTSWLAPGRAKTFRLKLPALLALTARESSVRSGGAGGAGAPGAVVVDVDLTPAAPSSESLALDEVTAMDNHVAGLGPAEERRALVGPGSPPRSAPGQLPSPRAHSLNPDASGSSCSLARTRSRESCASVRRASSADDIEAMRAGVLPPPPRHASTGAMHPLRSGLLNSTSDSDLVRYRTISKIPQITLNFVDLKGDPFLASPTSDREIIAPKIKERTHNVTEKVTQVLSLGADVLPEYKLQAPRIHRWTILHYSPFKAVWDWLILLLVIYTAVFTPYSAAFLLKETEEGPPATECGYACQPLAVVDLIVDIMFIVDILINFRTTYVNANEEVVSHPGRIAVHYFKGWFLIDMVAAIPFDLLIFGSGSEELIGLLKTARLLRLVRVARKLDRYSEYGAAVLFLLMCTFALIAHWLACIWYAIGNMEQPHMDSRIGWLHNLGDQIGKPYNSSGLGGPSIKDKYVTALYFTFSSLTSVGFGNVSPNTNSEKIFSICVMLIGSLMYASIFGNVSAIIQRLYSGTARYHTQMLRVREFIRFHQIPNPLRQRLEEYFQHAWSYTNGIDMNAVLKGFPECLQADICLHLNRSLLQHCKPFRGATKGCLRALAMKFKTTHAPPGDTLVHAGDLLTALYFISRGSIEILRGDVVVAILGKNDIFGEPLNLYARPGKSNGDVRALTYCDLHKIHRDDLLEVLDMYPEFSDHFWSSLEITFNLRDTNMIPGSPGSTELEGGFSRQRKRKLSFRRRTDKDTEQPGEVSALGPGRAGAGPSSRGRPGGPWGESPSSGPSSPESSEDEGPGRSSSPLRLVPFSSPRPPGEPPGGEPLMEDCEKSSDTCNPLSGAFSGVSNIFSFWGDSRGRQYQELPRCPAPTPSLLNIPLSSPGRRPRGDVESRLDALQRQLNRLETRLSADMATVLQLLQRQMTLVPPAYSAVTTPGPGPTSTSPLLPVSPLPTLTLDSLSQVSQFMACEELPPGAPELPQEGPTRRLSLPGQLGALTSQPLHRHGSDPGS

[14] = −S9, 0.05 mg/plate as printed (third dose row)
[15] = +S9, 0.05 mg/plate as printed (third dose row)

SMILES: CC(=O)O.NCc1ccccc1O [2-HOBA, 2-Hydroxybenzylamine acetate]
- Mean plate counts (revertant colonies) ([1]; +S9, 0.05 mg/plate): 12.0±2.0
- Mean plate counts (revertant colonies) ([1]; +S9, 0.15 mg/plate): 12.0±1.0
- Mean plate counts (revertant colonies) ([1]; +S9, 0.5 mg/plate): 14.3±2.1
- Mean plate counts (revertant colonies) ([1]; +S9, 1.5 mg/plate): 12.3±0.6
- Mean plate counts (revertant colonies) ([1]; +S9, 5 mg/plate): 11.7±2.1
- Change in revertant colony counts vs negative control (mutagenicity) ([1]; +S9 and −S9, all dose levels): No changes in revertant colony counts were observed
- Mean plate counts (revertant colonies) ([1]; −S9, 0.05 mg/plate): 12.7±1.5
- Mean plate counts (revertant colonies) [1, 14]: 12.0±1.0
- Mean plate counts (revertant colonies) ([1]; −S9, 0.15 mg/plate): 11.7±1.5
- Mean plate counts (revertant colonies) ([1]; −S9, 1.5 mg/plate): 11.3±1.5
- Mean plate counts (revertant colonies) ([1]; −S9, 5 mg/plate): 12.0±1.7
- Mean plate counts (revertant colonies) ([2]; +S9, 0.05 mg/plate): 9.3±1.5
- Mean plate counts (revertant colonies) [2, 15]: 10.7±0.6
- Mean plate counts (revertant colonies) ([2]; +S9, 0.15 mg/plate): 9.0±1.0
- Mean plate counts (revertant colonies) ([2]; +S9, 1.5 mg/plate): 10.3±1.5
- Mean plate counts (revertant colonies) ([2]; +S9, 5 mg/plate): 10.3±1.5
- Change in revertant colony counts vs negative control (mutagenicity) ([2]; +S9 and −S9, all dose levels): No changes in revertant colony counts were observed
- Mean plate counts (revertant colonies) ([2]; −S9, 0.05 mg/plate): 10.7±0.6
- Mean plate counts (revertant colonies) [2, 14]: 10.7±1.2
- Mean plate counts (revertant colonies) ([2]; −S9, 0.15 mg/plate): 11.0±1.0
- Mean plate counts (revertant colonies) ([2]; −S9, 1.5 mg/plate): 10.7±1.2
- Mean plate counts (revertant colonies) ([2]; −S9, 5 mg/plate): 11.0±1.0
- Mean plate counts (revertant colonies) ([3]; +S9, 0.05 mg/plate): 280.0±6.0
- Mean plate counts (revertant colonies) ([3]; +S9, 0.15 mg/plate): 271.3±11.0
- Mean plate counts (revertant colonies) ([3]; +S9, 0.5 mg/plate): 256.0±7.2
- Mean plate counts (revertant colonies) ([3]; +S9, 1.5 mg/plate): 283.3±16.2
- Mean plate counts (revertant colonies) ([3]; +S9, 5 mg/plate): 256.7±8.1
- Change in revertant colony counts vs negative control (mutagenicity) ([3]; +S9 and −S9, all dose levels): No changes in revertant colony counts were observed
- Mean plate counts (revertant colonies) ([3]; −S9, 0.05 mg/plate): 241.3±12.1
- Mean plate counts (revertant colonies) [3, 14]: 236.0±15.6
- Mean plate counts (revertant colonies) ([3]; −S9, 0.15 mg/plate): 232.7±3.1
- Mean plate counts (revertant colonies) ([3]; −S9, 1.5 mg/plate): 250.0±12.5
- Mean plate counts (revertant colonies) ([3]; −S9, 5 mg/plate): 250.7±14.0
- principle metabolites observed [4]: salicylic acid (M1) and the glycoside conjugate metabolite of 2-HOBA
- Mean plate counts (revertant colonies) ([5]; +S9, 0.05 mg/plate): 302.7±11.4
- Mean plate counts (revertant colonies) [5, 15]: 323.3±61.2
- Mean plate counts (revertant colonies) ([5]; +S9, 0.15 mg/plate): 296.7±27.2
- Mean plate counts (revertant colonies) ([5]; +S9, 1.5 mg/plate): 293.3±24.2
- Mean plate counts (revertant colonies) ([5]; +S9, 5 mg/plate): 282.7±19.0
- Change in revertant colony counts vs negative control (mutagenicity) ([5]; +S9 and −S9, all dose levels): No changes in revertant colony counts were observed
- Mean plate counts (revertant colonies) ([5]; −S9, 0.05 mg/plate): 292.7±6.4
- Mean plate counts (revertant colonies) [5, 14]: 279.3±14.2
- Mean plate counts (revertant colonies) ([5]; −S9, 0.15 mg/plate): 287.3±24.0
- Mean plate counts (revertant colonies) ([5]; −S9, 1.5 mg/plate): 297.3±6.4
- Mean plate counts (revertant colonies) ([5]; −S9, 5 mg/plate): 328.0±63.2
- CYP3A4 mRNA induction (concentration-dependent >2-fold increase) (CYP3A4): no evidence of mRNA induction
- fraction metabolized ([6]; within 30 min): more than 60%
- fraction metabolized ([6]; within 2 hours): nearly all
- CYP2B6 mRNA induction (concentration-dependent >2-fold increase) (CYP2B6): no evidence of mRNA induction
- principle metabolites observed [7]: salicylic acid (M1) and the glycoside conjugate metabolite of 2-HOBA
- Mean plate counts (revertant colonies) ([8]; +S9, 0.05 mg/plate): 6.7±0.6
- Mean plate counts (revertant colonies) ([8]; +S9, 0.15 mg/plate): 7.3±1.2
- Mean plate counts (revertant colonies) ([8]; +S9, 0.5 mg/plate): 8.0±1.0
- Mean plate counts (revertant colonies) ([8]; +S9, 1.5 mg/plate): 7.0±1.0
- Mean plate counts (revertant colonies) ([8]; +S9, 5 mg/plate): 6.3±1.5
- Change in revertant colony counts vs negative control (mutagenicity) ([8]; +S9 and −S9, all dose levels): No changes in revertant colony counts were observed
- Mean plate counts (revertant colonies) ([8]; −S9, 0.05 mg/plate): 6.7±0.6
- Mean plate counts (revertant colonies) [8, 14]: 7.0±0.0
- Mean plate counts (revertant colonies) ([8]; −S9, 0.15 mg/plate): 6.0±1.0
- Mean plate counts (revertant colonies) ([8]; −S9, 1.5 mg/plate): 6.0±1.0
- Mean plate counts (revertant colonies) ([8]; −S9, 5 mg/plate): 6.3±1.2
- body weight or survival [9]: did not affect body weight or survival
- CYP1A2 mRNA induction (concentration-dependent >2-fold increase) (CYP1A2): no evidence of mRNA induction
- metabolism in whole blood [10]: some 2-HOBA metabolism was observed
- hypertension (hypertension): improved hypertension
- % formazan absorbance relative to vehicle ([11]; all concentrations (0.3, 3, 30 µM), any donor): ≥ 94%
- Formazan absorbance ([11]; donor 1, 0.3 µM): 0.82
- Formazan absorbance (% of vehicle) ([11]; donor 1, 0.3 µM): 117 % of vehicle
- Formazan absorbance ([11]; donor 1, 3 µM): 0.81
- Formazan absorbance (% of vehicle) ([11]; donor 1, 3 µM): 115 % of vehicle
- Formazan absorbance ([11]; donor 1, 30 µM): 0.75
- Formazan absorbance (% of vehicle) ([11]; donor 1, 30 µM): 107 % of vehicle
- Formazan absorbance ([11]; donor 2, 0.3 µM): 0.37
- Formazan absorbance (% of vehicle) ([11]; donor 2, 0.3 µM): 94 % of vehicle
- Formazan absorbance ([11]; donor 2, 3 µM): 0.38
- Formazan absorbance (% of vehicle) ([11]; donor 2, 3 µM): 96 % of vehicle
- Formazan absorbance ([11]; donor 2, 30 µM): 0.39
- Formazan absorbance (% of vehicle) ([11]; donor 2, 30 µM): 100 % of vehicle
- Formazan absorbance ([11]; donor 3, 0.3 µM): 0.64
- Formazan absorbance (% of vehicle) ([11]; donor 3, 0.3 µM): 99 % of vehicle
- Formazan absorbance ([11]; donor 3, 3 µM): 0.66
- Formazan absorbance (% of vehicle) ([11]; donor 3, 3 µM): 102 % of vehicle
- Formazan absorbance ([11]; donor 3, 30 µM): 0.67
- Formazan absorbance (% of vehicle) ([11]; donor 3, 30 µM): 104 % of vehicle
- Formazan absorbance ([11]; mean of 3 donors, 0.3 µM): 0.61
- Formazan absorbance (% of vehicle) ([11]; mean of 3 donors, 0.3 µM): 103 % of vehicle
- Formazan absorbance ([11]; mean of 3 donors, 3 µM): 0.62
- Formazan absorbance (% of vehicle) ([11]; mean of 3 donors, 3 µM): 104 % of vehicle
- Formazan absorbance ([11]; mean of 3 donors, 30 µM): 0.61
- Formazan absorbance (% of vehicle) ([11]; mean of 3 donors, 30 µM): 103 % of vehicle
- stability in the presence of semicarbazide ([12]; rabbit blood fortified with semicarbazide (100 µm)): prevented the degradation of 2-HOBA
- time until undetectable ([12]; rabbit whole blood, 1 µM, 37°C): ≤ 2 h
- fraction metabolized ([12]; rabbit whole blood, within 30 min): more than 60%
- fraction metabolized ([12]; rabbit whole blood, within 2 hours): nearly all
- lifespan (C. elegans): increased lifespan
- fb (bound fraction) (plasma protein; 1 µM): 0.240 ± 0.051
- fb (bound fraction) (plasma protein; 10 µM): 0.049 ± 0.029
- fraction unbound at 4 h, 1 µM [13]: 0.76 ± 0.051
- fraction unbound at 4 h, 10 µM [13]: 0.951
- percent induction relative to positive control induction level (CYP1A2 or CYP3A4): less than 5 % of positive control
- IC50 (hERG): > 100 µM
- Inhibition of hERG current (hERG; 0.1 µM): no inhibition
- Inhibition of hERG current (hERG; 1 µM, mean ± SE): 3.0 ± 0.5 % inhibition
- Inhibition of hERG current (hERG; 10 µM, mean ± SE): 9.7 ± 1.8 % inhibition
- Inhibition of hERG current (hERG; 100 µM, mean ± SE): 29.1 ± 1.3 % inhibition
